Assays:
Format in all cases: cell-based
Conditions in all cases: read-out: MIC of ceftazidime
[1] = test system: Escherichia coli DH10B cells expressing IMP-1; experiment: MIC assay, E. coli DH10B cells expressing IMP-1
[2] = test system: Escherichia coli DH10B cells expressing NDM-1; experiment: MIC assay, E. coli DH10B cells expressing NDM-1
[3] = test system: Escherichia coli DH10B cells not expressing any MBL; experiment: MIC assay, E. coli DH10B control cells not expressing any MBL
How it was run: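 Ceftazidime MIC was measured in complex medium against E. coli DH10B carrying no MBL. This strain served as the control for DH10B expressing NDM-1, IMP-1 or VIM-2.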

[4] = test system: Escherichia coli DH10B cells expressing VIM-2; experiment: MIC assay, E. coli DH10B cells expressing VIM-2

Question: For CC(C)(O/N=C(\C(=O)N[C@@H]1C(=O)N2C(C(=O)[O-])=C(C[n+]3ccccc3)CS[C@H]12)c1csc(N)n1)C(=O)O [ceftazidime], which MIC [1] is on record?
Answer: Its MIC is 512 mg/L.

Question: What about the MIC [2] of the same compound?
Answer: The MIC was 256 mg/L.

Question: What about the MIC [3] of the same compound?
Answer: The MIC was 0.5 mg/L.

Question: What about the MIC [4] of the same compound?
Answer: Its MIC is 32 mg/L.
